The source made the active and inactive calls. The rule behind the calls is not given here.
Experiments:
[1] = Inhibition of ASM in dog MDCK cells co-expressing recombinant full length mGFP-tagged KRAS G12V mutant and mCherry-CAAX assessed as reduction in plasma membrane localization of KRAS mutant incubated for 48 hrs by confocal microscopic analysis; assay type: cell membranes, Canis lupus familiaris
Outline: (§1)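 MDCK cells stably co-expressing mGFP-KRAS G12V or mGFP-LactC2 with mCherry-CAAX (HRAS 179–189 C181S/C184S) grown on coverslips in DMEM/10% FBS. Treated 48 h with 0.1% DMSO or graded drug, fixed in 4% paraformaldehyde, then quantitative confocal imaging. Mislocalization scored as the Manders fraction of mCherry-CAAX co-localizing with the GFP probe. IC50 and Emax from three independent experiments.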

[2] = tested on: MDCK; test: Inhibition of ASM in dog MDCK cells co-expressing recombinant full length mGFP-tagged KRAS G12V mutant and mCherry-CAAX assessed as reduction in plasma membrane localization of KRAS mutant incubated for 48 hrs by confocal microscopic analysis relative to control; assay type: cell membranes; settings: Canis lupus familiaris; outline: as §1
[3] = tested on: MDCK; test: Cytotoxicity against dog MDCK cells at 30 uM; assay type: functional, cell-based; settings: Canis lupus familiaris

Row | Compound | IC50 [1] [µM] | Emax [2] | Activity [3]
1 | COc1ccc([C@@H](C)N(CC=C(c2ccccc2)c2ccccc2)CCN(C)C)cc1 | 11.2 | 0.66 | Active
2 | C=CCN(CC=C(c1ccccc1)c1ccccc1)[C@H](C)c1ccc(OC)cc1 | 13 | 0.47 | inactive
3 | COc1ccc([C@@H](C)N(C/C=C/c2ccccc2)CCN2CCN(C)CC2)cc1 | 14.8 | 0.84 | inactive
4 | CCN(CC)CCN(CC=C(c1ccccc1)c1ccccc1)[C@H](C)c1ccc(OC)cc1 |  | 0.89 | Active
5 | COc1ccc([C@@H](C)N(CC=C(c2ccccc2)c2ccccc2)CCO)cc1 | 0.2 | 0.72 | inactive
6 | COc1ccc([C@@H](C)N(CC=C(c2ccccc2)c2ccccc2)CCN2CCOCC2)cc1 | 4.4 | 0.86 | inactive

More lines, main results first:

Row | IC50 [1] [µM] | Emax [2] | Compound | Activity [3]
7 | 0.5 | 0.69 | COc1ccc([C@@H](C)N(CC=C(c2ccccc2)c2ccccc2)CCN2CCC2)cc1 | Active
8 |  | 0.81 | COc1ccc([C@@H](C)N(CC=C(c2ccccc2)c2ccccc2)CCCCN2CCN(C)CC2)cc1 | Active
9 | 0.6 | 0.79 | C[C@H](c1ccccc1)N(CC=C(c1ccccc1)c1ccccc1)CCN1CCN(C)CC1 | Active
10 | 11.2 | 0.77 | C[C@H](c1cccc(Cl)c1)N(CC=C(c1ccccc1)c1ccccc1)CCN1CCN(C)CC1 | Active
11 | 3.8 | 0.86 | COc1ccccc1[C@@H](C)N(CC=C(c1ccccc1)c1ccccc1)CCN1CCN(C)CC1 | Active
12 | 5.2 | 0.62 | C[C@H](c1ccc([N+](=O)[O-])cc1)N(CC=C(c1ccccc1)c1ccccc1)CCN1CCN(C)CC1 | Active
13 | 7.1 | 0.51 | COc1ccc([C@@H](C)N(CC=C(c2ccccc2)c2ccccc2)C(=O)CN2CCN(C)CC2)cc1 | Active
